Laboratory results taken from ChEMBL document CHEMBL1131497, “Discovery of 1-(4-fluorophenyl)-(3R)-[3-(4-fluorophenyl)-(3S)-hydroxypropyl]-(4S)-(4 -hydroxyphenyl)-2-azetidinone (SCH 58235): a designed, potent, orally active inhibitor of cholesterol absorption” (J Med Chem, 1998).
Calls of active or inactive are those of the source. No cut-off for these calls is given here.

Legend:
Cricetinae gen. sp. [1] = test: Evaluated for its ability to reduce liver cholesterol esters(LCE) in cholesterol-fed hamsters.; type: functional, Cricetulus griseus
Method in brief: (§1)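 Hamsters were fed a 0.5% cholesterol diet for 7 days with once-daily oral gavage dosing in 0.2 mL corn oil. Controls got the same diet and vehicle without drug. Livers were collected on day 7 and neutral lipids extracted. Cholesteryl ester content was measured by HPLC. Results are given as percent change in hepatic cholesteryl ester versus cholesterol-fed controls, or as ED50 in mg/kg/day.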

Cricetinae gen. sp. [2] = test: The compound was evaluated for percent reduction of liver cholesterol esters(LCE) in cholesterol-fed hamsters at 10 mg/Kg/day; type: functional, Cricetulus griseus; method in brief: as §1
Cricetinae gen. sp. [3] = test: The compound was evaluated for its ability to reduce liver cholesterol esters(LCE) in cholesterol-fed hamsters; NE=no effect at 100 mg/kg; type: functional, organism-based; set-up: dose 100 mg/kg; conditions: Cricetulus griseus; method in brief: as §1
[4] = Percent negation of rise in total serum cholesterol relative to control-fed 0.5% cholesterol for 7 days, At a dose of 0.3 mg/kg/day; type: ADME, organism-based; conditions: in vivo, 168 h
Method in brief: (§2)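 Serum total cholesterol was measured in hamsters given 0.5% dietary cholesterol for 7 days with daily oral gavage dosing (0.2 mL corn oil vehicle). Controls were cholesterol-fed animals receiving vehicle without drug. Results are expressed as percent negation of the diet-induced rise in serum total cholesterol relative to these controls.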

[5] = Percent negation of rise in total serum cholesterol relative to control-fed 0.5% cholesterol for 7 days, At a dose of 1 mg/kg/day; type: ADME, organism-based; conditions: in vivo, 168 h; method in brief: as §2
[6] = The pharmacokinetics property percent negation of rise in liver cholesterol esters relative to control-fed 0.5% cholesterol for 7 days, At a dose of 0.1 mg/kg/day; type: ADME, organism-based; conditions: in vivo, 168 h; method in brief: as §1
[7] = Percent negation of rise in total serum cholesterol relative to control-fed 0.5% cholesterol for 7 days, At a dose of 3 mg/kg/day; type: ADME, organism-based; conditions: in vivo, 168 h; method in brief: as §2
[8] = Percent negation of rise in total serum cholesterol relative to control-fed 0.5% cholesterol for 7 days, at a dose of 0.03 mg/kg/day; type: ADME, organism-based; conditions: in vivo, 168 h; method in brief: as §2
[9] = The pharmacokinetics property percent negation of rise in liver cholesterol esters relative to control-fed 0.5% cholesterol for 7 days, At a dose of 3 mg/kg/day; type: ADME, organism-based; conditions: in vivo, 168 h; method in brief: as §1
[10] = Percent negation of rise in total serum cholesterol relative to control-fed 0.5% cholesterol for 7 days, At a dose of 0.1 mg/kg/day; type: ADME, organism-based; conditions: in vivo, 168 h; method in brief: as §2
[11] = The pharmacokinetics property percent negation of rise in liver cholesterol esters relative to control-fed 0.5% cholesterol for 7 days, At a dose of 0.3 mg/kg/day; type: ADME, organism-based; conditions: in vivo, 168 h; method in brief: as §1
[12] = The pharmacokinetics property percent negation of rise in liver cholesterol esters relative to control-fed 0.5% cholesterol for 7 days, At a dose of 0.03 mg/kg/day; type: ADME, organism-based; conditions: in vivo, 168 h; method in brief: as §1
[13] = The pharmacokinetics property percent negation of rise in liver cholesterol esters relative to control-fed 0.5% cholesterol for 7 days, At a dose of 1 mg/kg/day; type: ADME, organism-based; conditions: in vivo, 168 h; method in brief: as §1
[14] = Percent negation of rise in total serum cholesterol relative to control-fed 0.5% cholesterol for 7 days, At a dose of 0.3 mg/kg/day; percent reduction was not statistically significant; type: ADME, organism-based; conditions: in vivo, 168 h; method in brief: as §2
[15] = The pharmacokinetics property percent negation of rise in liver cholesterol esters relative to control-fed 0.5% cholesterol for 7 days, At a dose of 0.3 mg/kg/day; percent reduction was not statistically significant; type: ADME, organism-based; conditions: in vivo, 168 h; method in brief: as §1
[16] = Percent negation of rise in total serum cholesterol relative to control-fed 0.5% cholesterol for 7 days, At a dose of 1 mg/kg/day; percent reduction was not statistically significant; type: ADME, organism-based; conditions: in vivo, 168 h; method in brief: as §2
Cricetinae gen. sp. [17] = test: The compound was evaluated for percent reduction of liver cholesterol esters(LCE) in cholesterol-fed hamsters at 3 mg/kg/day; type: functional, Cricetulus griseus; method in brief: as §1
Cricetinae gen. sp. [18] = test: The compound was evaluated for percent reduction of liver cholesterol esters(LCE) in cholesterol-fed hamsters at 2.5 mg/Kg/day; type: functional, Cricetulus griseus; method in brief: as §1
Cricetinae gen. sp. [19] = conditions: Cricetulus griseus; Liver; 10 mg/kg

## O=C1[C@H](CC[C@H](O)c2ccc(F)cc2)[C@@H](c2ccc(OCc3ccccc3)cc2)N1c1ccc(F)cc1
Cricetinae gen. sp. [1]
  ED50: 0.1 mg/kg/day

## COc1ccc([C@@H]2[C@@H](CCCc3ccc(O)cc3)C(=O)N2c2ccc(OC)cc2)cc1
Cricetinae gen. sp. [2]
  Reduction: -16%

## O=C1[C@H](CCCc2ccccc2)[C@@H](c2ccc(O)cc2)N1c1ccc(O)cc1
Cricetinae gen. sp. [2]
  Reduction: -68%

## O=C(CC[C@H]1C(=O)N(c2ccc(F)cc2)[C@@H]1c1ccc(O)cc1)c1ccc(F)cc1
Cricetinae gen. sp. [1]
  ED50: 0.3 mg/kg/day

## CC(=O)Oc1ccc([C@@H]2[C@@H](CC[C@@H](OC(C)=O)c3ccc(F)cc3)C(=O)N2c2ccc(F)cc2)cc1
Cricetinae gen. sp. [1]
  ED50: 1.5 mg/kg/day

## COc1ccc([C@@H]2[C@@H](CCCc3ccc(F)cc3)C(=O)N2c2ccc(F)cc2)cc1
Cricetinae gen. sp. [1]
  ED50: 0.7 mg/kg/day

## CC1CC[C@@]2(OC1)O[C@H]1C[C@H]3[C@@H]4CC[C@H]5C[C@@H](O[C@@H]6O[C@@H](CO)[C@@H](O[C@@H]7O[C@@H](COC(=O)Nc8ccccc8F)[C@@H](OC(=O)Nc8ccccc8F)[C@H](O)[C@@H]7O)[C@H](O)[C@@H]6O)CC[C@]5(C)[C@H]4CC(=O)[C@]3(C)[C@H]1[C@@H]2C (some centres not stated)
Cricetinae gen. sp. [1]
  ED50: 0.07 mg/kg/day

## COc1ccc([C@@H]2[C@@H](CC[C@H](O)c3ccccc3)C(=O)N2c2ccc(OC)cc2)cc1
Cricetinae gen. sp. [1]
  ED50: 0.9 mg/kg/day

## COc1ccc(N2C(=O)[C@H](CCCc3ccccc3)[C@H]2c2ccc(O)cc2)cc1
Cricetinae gen. sp. [1]
  ED50: 5 mg/kg/day

## O=C1[C@H](CCCc2ccc(F)cc2)[C@@H](c2ccc(O)cc2)N1c1ccc(F)cc1
Cricetinae gen. sp. [1]
  ED50: 2 mg/kg/day

## COc1ccc(N2C(=O)[C@H](CCC(=O)c3ccccc3)[C@H]2c2ccc(O)cc2)cc1
Cricetinae gen. sp. [1]
  ED50: 3 mg/kg/day

## COc1ccc(N2C(=O)[C@H](CC[C@H](O)c3ccccc3)[C@H]2c2ccc(O)cc2)cc1
Cricetinae gen. sp. [1]
  ED50: 0.3 mg/kg/day

## COc1ccc([C@@H]2[C@@H](CCC(=O)c3ccccc3)C(=O)N2c2ccc(OC)cc2)cc1
Cricetinae gen. sp. [1]
  ED50: 2 mg/kg/day

## O=C1[C@H](CC[C@@H](O)c2ccc(F)cc2)[C@@H](c2ccc(O)cc2)N1c1ccc(F)cc1
Cricetinae gen. sp. [1]
  ED50: 0.8 mg/kg/day

## COc1ccc([C@@H]2[C@@H](CC[C@@H](O)c3ccccc3)C(=O)N2c2ccc(OC)cc2)cc1
Cricetinae gen. sp. [1]
  ED50: 5 mg/kg/day

## COc1ccc(N2C(=O)[C@H](CC[C@@H](O)c3ccccc3)[C@H]2c2ccc(O)cc2)cc1
Cricetinae gen. sp. [1]
  ED50: 3 mg/kg/day

## O=C1[C@H](C/C=C/c2ccc(F)cc2)[C@@H](c2ccc(O)cc2)N1c1ccc(F)cc1
Cricetinae gen. sp. [1]
  ED50: 2.5 mg/kg/day

## Cc1ccc(C)c(OCCCC(C)(C)C(=O)O)c1
Cricetinae gen. sp. [3]
  ED50: inactive

## CC1CC[C@@]2(OC1)O[C@H]1C[C@H]3[C@@H]4CC[C@H]5C[C@@H](O[C@@H]6O[C@@H](CO)[C@@H](O[C@@H]7O[C@@H](COC(=O)Nc8ccccc8F)[C@@H](OC(=O)Nc8ccccc8F)[C@H](O)[C@@H]7O)[C@H](O)[C@@H]6O)CC[C@]5(C)[C@H]4C(=O)C[C@]3(C)[C@H]1[C@@H]2C (some centres not stated)
Cricetinae gen. sp. [1]
  ED50: 0.025 mg/kg/day

## O=C1[C@H](CC[C@H](O)c2ccc(F)cc2)[C@@H](c2ccc(O)cc2)N1c1ccc(F)cc1 [EZETIMIBE]
[4]
  Negation: -72%
[5]
  Negation: -100%
[6]
  Negation: -87%
[7]
  Negation: -100%
[8]
  Negation: -23%
[9]
  Negation: -100%
[10]
  Negation: -37%
[11]
  Negation: -96%
Cricetinae gen. sp. [1]
  ED50: 0.04 mg/kg/day
[12]
  Negation: -39%
[13]
  Negation: -100%

## COc1ccc([C@@H]2[C@@H](CCCc3ccccc3)C(=O)N2c2ccc(OC)cc2)cc1 [SCH-48461]
[14]
  Negation: Not Active
[7]
  Negation: -76%
[9]
  Negation: -68%
Cricetinae gen. sp. [1]
  ED50: 2.2 mg/kg/day
[15]
  Negation: Not Active
[16]
  Negation: Not Active

## COc1ccc(N2C(=O)[C@H](CCCc3ccc(O)cc3)[C@H]2c2ccc(O)cc2)cc1
Cricetinae gen. sp. [2]
  Reduction: -64%

## O=C(CC[C@H]1C(=O)N(c2ccc(F)cc2)[C@@H]1c1ccc(OCc2ccccc2)cc1)c1ccc(F)cc1
Cricetinae gen. sp. [17]
  Reduction: -96%

## CCC(CC(CC)c1ccc(C[N+](C)(C)C)cc1)c1ccccc1.[Cl-] (configuration not stated)
Cricetinae gen. sp. [18]
  % reduction: -96

## COc1ccc([C@@H]2[C@@H](CCCc3ccccc3)C(=O)N2c2ccc(O)cc2)cc1
Cricetinae gen. sp. [2]
  Reduction: -78%

## CC(=O)Oc1ccc([C@@H]2[C@@H](CC[C@H](OC(C)=O)c3ccc(F)cc3)C(=O)N2c2ccc(F)cc2)cc1
Cricetinae gen. sp. [1]
  ED50: 0.06 mg/kg/day

## CC[C@H](C)C(=O)O[C@H]1C[C@@H](C)C=C2C=C[C@H](C)[C@H](CC[C@@H]3C[C@@H](O)CC(=O)O3)[C@H]21
Cricetinae gen. sp. [19]
  ED50: No effect
